Results on 24 compounds are retold here after PMC5361409 (Bioorganic & medicinal chemistry letters, 2016).

Structures are written as SMILES. pIC50, pKi: −log10 of the molar value. “Also recorded” adds a separate entry of the source.

The target of one data set is D5 (Homo sapiens, UniProt P21918). Kind of data set: Dopamine receptor selectivity, radioligand binding at EuroFins: D5. The note with it: read-out: % inhibition at 10 µM D5 (%). The method, boiled down:
(§1)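 Contract radioligand binding screen against the indicated human dopamine receptor subtype. Each test compound was run in duplicate, and the read-out is percent inhibition of specific radioligand binding.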

Another data set deals with D1 (Homo sapiens, UniProt P21728). Nature of the data set: Dopamine receptor selectivity, radioligand binding at EuroFins: D1. As to conditions: read-out: % inhibition at 10 µM D1 (%). The procedure, abridged:
as §1

For the next data set, the target named is D3 (Homo sapiens, UniProt P35462). Kind of data set: Dopamine receptor selectivity, radioligand binding at EuroFins: D3. As to conditions: read-out: % inhibition at 10 µM D3 (%). The procedure, abridged:
as §1

For data set [1], the target named is T1, dopamine D4 receptor (D4R) (Homo sapiens, UniProt P21917).
T1 sequence (P21917 1-419): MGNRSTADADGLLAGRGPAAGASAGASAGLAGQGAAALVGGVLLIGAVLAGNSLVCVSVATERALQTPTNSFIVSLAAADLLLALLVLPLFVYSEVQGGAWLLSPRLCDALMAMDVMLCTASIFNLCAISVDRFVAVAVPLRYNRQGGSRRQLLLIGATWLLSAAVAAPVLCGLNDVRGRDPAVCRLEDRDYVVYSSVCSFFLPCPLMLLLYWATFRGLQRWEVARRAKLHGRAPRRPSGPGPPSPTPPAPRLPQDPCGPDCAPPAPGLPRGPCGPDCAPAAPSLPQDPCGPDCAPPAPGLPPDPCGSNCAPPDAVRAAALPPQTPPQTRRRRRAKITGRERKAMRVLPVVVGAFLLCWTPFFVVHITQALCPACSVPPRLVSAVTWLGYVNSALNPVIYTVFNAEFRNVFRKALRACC
Nature of the data set: D4 radioligand binding assay using Spiperone at EuroFins. As to conditions: run in duplicate.

The nature of data set [2]: Intrinsic clearance in rat liver microsomes. It is filed as in vitro ADME. Background: Liver microsomes are vesicles of endoplasmic reticulum, rich in cytochrome P450 enzymes.
The nature of data set [3]: Intrinsic clearance in human liver microsomes. It counts as in vitro ADME. As to conditions: for CLint scaled: human, liver microsomes; for predicted clearance: predicted from CLINT in liver microsomes (rat and human), in words.
Data set [4] deals with other dopamine receptors (D1, D2L, D2S, D3, and D5). Nature of the data set: Selectivity against the other dopamine receptors. It is filed as binding. As to conditions: for selectivity against all of the dopamine receptors tested: in words.
A short description of data set [5]: Metabolic soft-spot experiment in human liver microsomes. It counts as in vitro ADME.
A short description of data set [6]: Metabolic soft-spot experiment in rat liver microsomes. It is filed as in vitro ADME.
Where [7] appears, read: in the presence of NADPH, in words.

D1, sequence (P21728 whole entry): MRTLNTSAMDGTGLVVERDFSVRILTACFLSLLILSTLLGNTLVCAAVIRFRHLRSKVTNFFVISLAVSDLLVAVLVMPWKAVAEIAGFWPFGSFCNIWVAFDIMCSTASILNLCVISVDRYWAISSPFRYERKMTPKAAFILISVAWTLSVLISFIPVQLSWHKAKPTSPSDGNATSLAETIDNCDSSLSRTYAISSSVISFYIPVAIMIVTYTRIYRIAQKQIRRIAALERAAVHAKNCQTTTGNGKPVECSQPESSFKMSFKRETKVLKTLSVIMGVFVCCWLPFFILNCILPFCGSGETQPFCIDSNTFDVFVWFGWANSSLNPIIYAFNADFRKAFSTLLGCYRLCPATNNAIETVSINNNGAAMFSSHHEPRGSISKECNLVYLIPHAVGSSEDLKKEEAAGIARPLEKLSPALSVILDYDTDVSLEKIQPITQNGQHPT
D5, sequence (P21918 whole entry): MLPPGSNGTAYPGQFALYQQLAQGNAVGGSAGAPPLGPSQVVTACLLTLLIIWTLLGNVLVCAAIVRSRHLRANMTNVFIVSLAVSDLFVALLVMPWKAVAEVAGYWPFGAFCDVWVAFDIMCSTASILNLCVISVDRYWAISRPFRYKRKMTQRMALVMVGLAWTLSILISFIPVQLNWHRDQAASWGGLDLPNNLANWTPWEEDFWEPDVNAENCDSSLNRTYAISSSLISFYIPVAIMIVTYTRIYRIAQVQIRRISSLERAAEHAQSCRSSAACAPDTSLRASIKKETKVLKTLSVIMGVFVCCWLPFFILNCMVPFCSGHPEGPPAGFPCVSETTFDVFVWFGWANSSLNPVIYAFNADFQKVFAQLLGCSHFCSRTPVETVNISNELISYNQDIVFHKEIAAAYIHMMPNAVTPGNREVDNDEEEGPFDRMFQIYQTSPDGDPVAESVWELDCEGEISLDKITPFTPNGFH
D3, sequence (P35462 whole entry): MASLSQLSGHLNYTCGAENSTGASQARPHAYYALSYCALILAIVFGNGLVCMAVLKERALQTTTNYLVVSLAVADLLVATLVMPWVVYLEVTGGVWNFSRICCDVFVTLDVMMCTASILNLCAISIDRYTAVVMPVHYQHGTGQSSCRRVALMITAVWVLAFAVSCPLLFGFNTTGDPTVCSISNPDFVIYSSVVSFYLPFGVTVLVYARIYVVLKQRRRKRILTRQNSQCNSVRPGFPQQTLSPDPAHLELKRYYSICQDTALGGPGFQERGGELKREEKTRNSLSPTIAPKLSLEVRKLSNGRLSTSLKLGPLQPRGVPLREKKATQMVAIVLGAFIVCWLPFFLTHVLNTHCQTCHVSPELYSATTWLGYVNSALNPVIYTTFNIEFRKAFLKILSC

A word on the inhibition: it is how much of the control response was suppressed. With `Cc1ccc(CN2CCO[C@H](COc3ccccc3)C2)cc1C` [Compound 4b], the inhibition at 10 µM at D5, on D1 and at D3 was < 50% throughout.

As a reminder, the pIC50 is the negative decadic logarithm of the IC50, by convention in mol/L. High values mean a low IC50, low ones a high IC50. The pKi is −log10 of the Ki, conventionally taken in molar units. Higher therefore signals a small Ki. `Clc1ccc(CN2CCO[C@H](CCc3ccccc3)C2)cc1` [ML398]: in [1], the pIC50 is 6.89 and the pKi is 7.44.

By CLint scaled is commonly meant the capacity of the preparation to metabolise the compound, expressed as a volume cleared per time. Read a low CLint scaled as slow turnover. As to `Clc1ccc(CN2CCO[C@H](COc3cccc(Cl)n3)C2)cc1` [Compound 5z], the CLint scaled in data set [2] stood at 5310 mL/min/kg; in data set [3], 98.2 mL/min/kg.

Regarding `Cc1ccc(CN2CCO[C@H](CSc3ccccc3)C2)cc1C` [Compound 5bb], the results for the CLint scaled in data set [2] and in [3] were 6440 mL/min/kg and 366 mL/min/kg, respectively. The inhibition at 10 µM on D5, on D1 and on D3 was < 50% throughout. Besides, the “selectivity for D4 over the other dopamine receptors” value (“selectivity for D4” for short) in data set [4] is given as > 1000 fold. Besides, the “selectivity against all of the dopamine receptors tested” value (shortened to “selectivity against all”) in [4] is listed as “completely selective”.

With `Clc1ccc2c(CN3CCO[C@H](COc4ccccc4)C3)c[nH]c2c1` [Compound 4aa], the values for the CLint scaled in data set [2] and in data set [3] were 614 mL/min/kg and 46.7 mL/min/kg, respectively.

Regarding `Fc1ccc2c(CN3CCO[C@H](COc4ccccc4)C3)c[nH]c2c1` [Compound 4ee], the results for the CLint scaled in data set [2] and in data set [3] were 1690 mL/min/kg and 71.1 mL/min/kg, respectively.

Take `Clc1ccc(CN2CCO[C@H](COc3ccccc3)C2)cc1` [Compound 4a]: the results for the CLint scaled in [2] and in data set [3] were 4520 mL/min/kg and 147 mL/min/kg, respectively.

`Clc1ccc(CN2CCO[C@H](COc3ccccc3)C2)cc1Cl` [Compound 4i]: the CLint scaled in data set [2] was 621 mL/min/kg; in data set [3], 50.5 mL/min/kg.

For `Fc1ccc2c(CN3CCO[C@H](COc4cccc(F)n4)C3)c[nH]c2c1` [Compound 5u], the values for the CLint scaled in [2] and in data set [3] were 4010 mL/min/kg and 101 mL/min/kg, respectively. For the same compound, the inhibition at 10 µM at D5, on D1 and at D3 was < 50% in each case. Further, the “selectivity against all” value in data set [4] is given as “fully selective”.

Turning to `COc1ccc(CN2CCO[C@H](COc3ccccc3)C2)cc1F` [Compound 4l], the values for the CLint scaled in data set [2] and in data set [3] were 2130 mL/min/kg and 71.9 mL/min/kg, respectively.

As to `Clc1ccc(CN2CCO[C@H](CSc3ccccc3)C2)cc1` [Compound 5aa], the CLint scaled in data set [2] was 3220 mL/min/kg; in [3], 122 mL/min/kg. The inhibition at 10 µM at D5, on D1 and on D3 was < 50% in each case. In addition, the “selectivity for D4” value in data set [4] is on record as > 1000 fold. In addition, the “selectivity against all” value in [4] is “completely selective”.

As for `Cn1ncc2cc(CN3CCO[C@H](COc4ccccc4)C3)ccc21` [Compound 4y], the CLint scaled in data set [2] is 433 mL/min/kg; in data set [3], 60.5 mL/min/kg.

With `Fc1ccc2c(CN3CCO[C@H](COc4cccc(Cl)n4)C3)c[nH]c2c1` [Compound 5y, (S)-2-(((6-chloropyridin-2-yl)oxy)methyl)-4-((6-fluoro-1H-indol-3-yl)methyl)morpholine], the “major metabolite in human microsomes” value in data set [5] (Compound A = N-dealkylation) was “Compound A”. In addition, the “extent of metabolism in human liver microsomes” value in data set [5] (setting [7]) is recorded as “highly metabolized”. The CLint scaled in [2] was 4200 mL/min/kg; in [3] it was 230 mL/min/kg. In addition, the “major metabolite in rat microsomes” value in data set [6] (Compound B = N-dealkylation + oxidation) was “Compound B”. In addition, the “extent of metabolism in rat liver microsomes” value in data set [6] (setting [7]) is on record as “highly metabolized”. Further, the inhibition at 10 µM on D5, on D1 and on D3 was < 50% in each case. The “selectivity for D4” value in data set [4] was > 1000 fold. Also, the “selectivity against all” value in data set [4] is reported as “fully selective; also recorded: completely selective”.

`Fc1cc(CN2CCO[C@H](COc3ccccc3)C2)ccc1C(F)(F)F` [Compound 4j]: the CLint scaled is 247 mL/min/kg in data set [2] and 50.5 mL/min/kg in data set [3].

Turning to `COc1cc(CN2CCO[C@H](COc3ccccc3)C2)ccc1Cl` [Compound 4p], the intrinsic metabolic clearance (CLint scaled) in data set [2] worked out at 1500 mL/min/kg; in [3], 79.7 mL/min/kg.

As for `COc1ccc(CN2CCO[C@H](COc3ccccc3)C2)cc1Cl` [Compound 4n], the CLint scaled in data set [2] was determined as 1600 mL/min/kg; in data set [3], 78.7 mL/min/kg. In addition, the inhibition at 10 µM on D5, at D1 and at D3 was < 50% throughout.

Turning to `c1ccc(OC[C@@H]2CN(Cc3ccc4[nH]ccc4c3)CCO2)cc1` [Compound 4z], the CLint scaled was found to be 3140 mL/min/kg in data set [2] and 135 mL/min/kg in data set [3].

For the compound `COc1cc(CN2CCO[C@H](COc3cccc(F)c3)C2)ccc1Cl` [Compound 5n], the CLint scaled in [2] was determined as 1770 mL/min/kg; in data set [3], 68.9 mL/min/kg. Besides, the inhibition at 10 µM on D5, at D1 and at D3 was < 50% throughout.

As to `c1ccc(OC[C@@H]2CN(Cc3ncn4ccccc34)CCO2)cc1` [Compound 4u], the inhibition at 10 µM at D5, on D1 and on D3 was < 50% each time.

As for `Fc1cc(CN2CCO[C@H](COc3ccccc3)C2)ccc1Cl` [Compound 4g], the values for the CLint scaled in data set [2] and in data set [3] were 251 mL/min/kg and 65.3 mL/min/kg, respectively. Besides, in data set [3], the predicted clearance result was “moderate”.

For `c1ccc(OC[C@@H]2CN(Cc3n[nH]c4ccccc34)CCO2)cc1` [Compound 4v], the inhibition at 10 µM at D5, at D1 and at D3 was < 50% throughout.

`COc1ccc2c(CN3CCO[C@H](COc4ccccc4)C3)c[nH]c2c1` [Compound 4dd]: the figures for the CLint scaled in [2] and in data set [3] were 184 mL/min/kg and 31.6 mL/min/kg, respectively.

Take `COc1ccc(CN2CCO[C@H](COc3cccc(F)c3)C2)cc1Cl` [Compound 5m]: the CLint scaled in data set [2] came out at 1500 mL/min/kg; in [3], 93 mL/min/kg. The inhibition at 10 µM at D5, at D1 and at D3 was < 50% throughout.

In [2], `c1ccc(OC[C@@H]2CN(Cc3cn4ccccc4n3)CCO2)cc1` [Compound 4t] came in with a CLint scaled of 154 mL/min/kg. Besides, in data set [3], the CLint scaled was 17.3 mL/min/kg and the predicted clearance entry was “moderate”.
